{
  "source": "paper PMC4358770",
  "about": "(Journal of medicinal chemistry, 2010)",
  "key": {"[1]": {"molecular_target": "T1, NTPDase8 (Homo sapiens, UniProt Q5MY95)", "T1 sequence (Q5MY95 1-495)": "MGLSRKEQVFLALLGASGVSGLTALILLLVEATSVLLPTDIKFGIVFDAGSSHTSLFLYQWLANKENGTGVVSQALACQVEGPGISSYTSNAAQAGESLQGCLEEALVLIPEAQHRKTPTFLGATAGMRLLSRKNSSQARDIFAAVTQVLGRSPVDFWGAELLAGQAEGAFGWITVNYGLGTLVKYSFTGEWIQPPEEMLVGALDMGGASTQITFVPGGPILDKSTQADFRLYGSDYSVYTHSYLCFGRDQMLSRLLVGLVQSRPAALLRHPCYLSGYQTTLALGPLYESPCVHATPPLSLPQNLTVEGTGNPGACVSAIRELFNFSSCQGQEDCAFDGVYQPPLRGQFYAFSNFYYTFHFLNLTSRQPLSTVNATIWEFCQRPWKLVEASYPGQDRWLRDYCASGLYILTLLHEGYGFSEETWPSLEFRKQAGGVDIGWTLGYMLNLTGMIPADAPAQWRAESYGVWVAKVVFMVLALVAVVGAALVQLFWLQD", "assay": "NTPDase8 hydrolysis assay", "assay_type": "in vitro ADME", "conditions": "100 μM ATP (100% reference)", "outline": "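Enzymes were transiently expressed in COS-7 cells. Crude protein extracts were made by sonication, 300g clearing at 4 °C and storage at −80 °C, with protein measured by Bradford. Extract was preincubated 3 min at 37 °C in Tris-Ringer buffer, pH 7.4. […] Activity of untransfected-cell extract was subtracted.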"}, "[2]": {"molecular_target": "T2, human NPP1 (Homo sapiens, UniProt P22413)", "T2 sequence (P22413 1-925)": "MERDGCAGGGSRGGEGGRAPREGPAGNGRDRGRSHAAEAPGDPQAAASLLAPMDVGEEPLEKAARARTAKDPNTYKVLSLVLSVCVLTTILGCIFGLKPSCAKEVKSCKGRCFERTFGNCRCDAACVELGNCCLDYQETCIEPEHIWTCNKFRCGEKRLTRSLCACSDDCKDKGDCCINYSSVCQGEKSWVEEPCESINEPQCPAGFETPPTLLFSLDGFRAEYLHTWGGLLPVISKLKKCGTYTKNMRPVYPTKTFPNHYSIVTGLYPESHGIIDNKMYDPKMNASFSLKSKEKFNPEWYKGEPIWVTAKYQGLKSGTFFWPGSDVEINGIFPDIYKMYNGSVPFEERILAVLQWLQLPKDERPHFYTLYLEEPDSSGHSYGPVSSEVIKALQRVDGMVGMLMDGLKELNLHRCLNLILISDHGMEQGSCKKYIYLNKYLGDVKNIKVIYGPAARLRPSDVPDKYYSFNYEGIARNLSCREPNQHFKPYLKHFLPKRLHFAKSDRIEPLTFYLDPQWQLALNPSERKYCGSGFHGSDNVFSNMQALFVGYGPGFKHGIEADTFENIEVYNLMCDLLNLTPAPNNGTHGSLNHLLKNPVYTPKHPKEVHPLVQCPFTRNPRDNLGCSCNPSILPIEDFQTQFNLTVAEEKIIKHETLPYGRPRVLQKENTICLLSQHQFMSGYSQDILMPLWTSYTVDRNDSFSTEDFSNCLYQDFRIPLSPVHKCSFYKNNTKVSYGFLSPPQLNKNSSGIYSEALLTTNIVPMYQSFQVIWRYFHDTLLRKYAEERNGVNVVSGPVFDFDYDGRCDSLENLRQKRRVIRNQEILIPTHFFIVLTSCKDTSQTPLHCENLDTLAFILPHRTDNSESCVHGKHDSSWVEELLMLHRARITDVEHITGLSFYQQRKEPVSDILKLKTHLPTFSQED", "assay": "NPP1 hydrolysis assay", "assay_type": "in vitro ADME", "conditions": "100 μM ATP (100% reference)"}, "[3]": {"molecular_target": "T3, human NPP3 (Homo sapiens, UniProt O14638)", "T3 sequence (O14638 1-875)": "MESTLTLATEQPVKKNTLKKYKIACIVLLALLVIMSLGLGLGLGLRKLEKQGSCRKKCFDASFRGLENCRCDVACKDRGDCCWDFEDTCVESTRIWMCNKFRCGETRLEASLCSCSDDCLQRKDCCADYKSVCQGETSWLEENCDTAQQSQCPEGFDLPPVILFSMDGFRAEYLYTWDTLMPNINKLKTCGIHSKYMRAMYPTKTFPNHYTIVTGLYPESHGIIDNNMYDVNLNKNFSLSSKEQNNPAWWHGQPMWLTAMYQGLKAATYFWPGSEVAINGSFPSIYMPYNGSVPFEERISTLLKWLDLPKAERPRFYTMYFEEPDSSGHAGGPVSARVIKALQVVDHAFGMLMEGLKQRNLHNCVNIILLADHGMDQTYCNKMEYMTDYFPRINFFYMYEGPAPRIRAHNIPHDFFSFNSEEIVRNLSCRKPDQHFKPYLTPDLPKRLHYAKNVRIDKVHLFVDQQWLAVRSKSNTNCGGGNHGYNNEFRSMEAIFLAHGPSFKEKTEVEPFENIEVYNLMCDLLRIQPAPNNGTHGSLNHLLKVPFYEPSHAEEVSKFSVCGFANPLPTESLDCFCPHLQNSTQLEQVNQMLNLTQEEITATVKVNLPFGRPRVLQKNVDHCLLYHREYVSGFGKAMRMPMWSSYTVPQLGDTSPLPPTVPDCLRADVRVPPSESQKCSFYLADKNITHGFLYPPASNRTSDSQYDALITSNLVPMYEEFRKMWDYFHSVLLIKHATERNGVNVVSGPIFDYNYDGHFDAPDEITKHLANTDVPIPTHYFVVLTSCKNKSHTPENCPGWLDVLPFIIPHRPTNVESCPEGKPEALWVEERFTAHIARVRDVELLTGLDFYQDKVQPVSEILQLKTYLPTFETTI", "assay": "NPP3 hydrolysis assay", "assay_type": "in vitro ADME", "conditions": "100 μM ATP (100% reference)"}, "[4]": {"assay": "pKa and ionization of the terminal phosphate/phosphonate", "assay_type": "physicochemical", "conditions": "pH 7.4, terminal phosphate/phosphonate"}, "[5]": {"conditions": "cited from earlier work"}, "[6]": {"tested_on": "rabbit IOP", "conditions": "topically applied to New Zealand white rabbits; cited from earlier work"}, "[7]": {"molecular_target": "alkaline phosphatase (Bos taurus, UniProt P19111)", "sequence (P19111 20-533)": "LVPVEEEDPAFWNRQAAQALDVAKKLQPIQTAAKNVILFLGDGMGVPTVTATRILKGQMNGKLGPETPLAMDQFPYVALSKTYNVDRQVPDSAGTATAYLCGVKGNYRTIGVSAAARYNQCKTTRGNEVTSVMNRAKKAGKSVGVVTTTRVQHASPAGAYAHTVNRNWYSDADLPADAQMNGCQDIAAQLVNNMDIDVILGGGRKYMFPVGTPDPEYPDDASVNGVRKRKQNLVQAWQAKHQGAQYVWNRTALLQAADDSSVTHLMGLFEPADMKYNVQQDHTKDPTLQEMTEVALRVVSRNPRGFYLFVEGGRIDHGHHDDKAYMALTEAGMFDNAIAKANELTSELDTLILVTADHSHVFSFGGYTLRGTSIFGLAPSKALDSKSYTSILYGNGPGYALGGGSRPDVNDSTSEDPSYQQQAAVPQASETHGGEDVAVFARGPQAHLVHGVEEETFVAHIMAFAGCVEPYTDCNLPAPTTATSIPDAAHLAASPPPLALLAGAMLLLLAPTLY", "assay": "Hydrolysis by alkaline phosphatase", "conditions": "bovine, calf intestine alkaline phosphatase, pH 9.8"}, "[8]": {"molecular_target": "calf intestine alkaline phosphatase (Bos taurus, UniProt P19111)", "sequence (P19111 20-533)": "as above", "assay": "Hydrolysis by alkaline phosphatase", "conditions": "0.2 mg analogue/77.5 μL, 12.5 units of AP, 37 °C, 3 h"}},
  "data": [
    {"smiles": "Nc1ncnc2c1ncn2[C@@H]1O[C@H](COP(=O)(O)OP(=O)(O)OP(=O)(O)O)[C@@H](O)[C@H]1O", "note": "[ATP]", "values": [
      {"measurement": "hydrolysis rate by NTPDase8", "setting": "[1]", "value": "229 ± 20 nmol Pi·min^−1·mg protein^−1"},
      {"measurement": "hydrolysis rate by NPP1", "setting": "[2]", "value": "619 nmol nucl·min^−1·mg protein^−1"},
      {"measurement": "hydrolysis rate by NPP3", "setting": "[3]", "value": "245 nmol nucl·min^−1·mg protein^−1"},
      {"measurement": "fraction ionized at physiological pH", "setting": "[4]", "value": 91, "unit": "%"},
      {"measurement": "t1/2 in human blood serum", "setting": "[5]", "value": 3.6, "unit": "h"},
      {"measurement": "effect on IOP (increase or reduction)", "setting": "[6]", "value": "reduced"},
      {"measurement": "half-life at 2.58 mg/mL", "setting": "[7]", "value": 1.4, "unit": "h"},
      {"measurement": "degradation by alkaline phosphatase after 3 h", "setting": "[8]", "value": 96, "unit": "%"}
    ]}
  ]
}
